From the EternaBench riboswitch data

Test system: MS2 coat protein
Assay: apparent Kd, MS2 coat protein; higher = weaker binding; RNA-MaP array; theophylline 2 mM where present
Summary of the method: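 The apparent Kd comes from binding curves fitted cluster by cluster, filtered, and summarised as a median. Those curves followed SNAP-549-labelled MS2 coat protein from 0.7 or 1.5 nM, doubling to 3 µM, on Illumina sequencing-chip clusters where stalled E. coli RNA polymerase had transcribed the designs, without and then with constant ligand. The buffer was 100 mM Tris-HCl pH 7.5, 80 mM KCl, 4 mM MgCl2, BSA, DTT, yeast tRNA and Tween-20, and green signal was normalised to red-channel RNA signal and control-cluster median Fmax.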

[1] = designed as: OFF switch for theophylline, no ligand
[2] = ligand present: theophylline, designed as: OFF switch for theophylline
[3] = designed as: ON switch for theophylline, no ligand
[4] = ligand present: theophylline, designed as: ON switch for theophylline

Sequence | apparent Kd [1] [nM] | apparent Kd [2] [nM] | apparent Kd [3] [nM] | apparent Kd [4] [nM]
AGACAUGAGGAUCACCCAUGUAGUAUGGAUACCAGAUCCAGAUUUAUCCCUUGGCAGCUGUGGUACAGUGAUGGAUUGCUCCUAG | 31 | 40.8 | – | –
AGAUUACAUGUUAUAAUACGGUAUACUGAUACCAGUGUUUCUAUUCACCCUUGGCAGCAGCAACAUGAGGAUCACCCAUGUAUUA | – | – | 17.1 | 16
AGCCUCAUACAUGAGGAUCACCCAUGUGAUACCAGUCAGGAAACUGACCCUUGGCAGCGCAUGAGGAUCACCCAUGCGCGAGGCA | 59.7 | 113 | – | –
AGCGACAUGCAUGAUACCAGCUACAUGAGGAUCACCCAUGUACGUCAGUAAUGACUGUGUAGCCCUUGGCAGCAUAGAGCAUGUC | 18.3 | 48.6 | – | –
AGCGACAUGCGUGAUACCAGCUACAUGAGGAUCACCCAUGUAAGUAGGAAACUACUGUGUAGCCCUUGGCAGCAUAGUGCAUGUC | 13.5 | 41.5 | – | –
AGUACACGAACGGAUACCAGCCGGACAUGAGGAUCACCCAUGUCCUACCUCUGUUCGGUUGGCCCUUGGCAGCCGUUCGUGUACA | – | – | 117 | 88.3
AGUAUACAUUCUGAUACCAGAGACAUGAGGAUCACCCAUGUCCGAUCGUCCUGCCUCAGACUCCCUUGGCAGCAGGAUAUGUGCU | 16.2 | 27.6 | – | –
AUCGUACCUGAAGAUACCAGCAUGUGAUCAUAACAUGAGGAUCACCCAUGUAAUCAGUGAUGCCCUUGGCAGCUUGAUCGGUACA | – | – | 40.8 | 19.2
AUCGUACCUGAUGAUACCAGCAUGUGAUCAUAACAUGAGGAUCACCCAUGUAAUCAGUGAUGCCCUUGGCAGCAUAGUCGAUACA | – | – | 153 | 55.9
AUCGUACCUGAUGAUACCAGCAUGUGCUCGUAACAUGAGGAUCACCCAUGUGAUCAGUAAUGCCCUUGGCAGCAUGAUCGGUACA | – | – | 57.9 | 14.3
AUGUCGUUGAAUAUAGCGGCUUGGAGUGAUACCAGAAUGAUCUAAUUCCCUUGGCAGCAUUACAUGAGGAUCACCCAUGUUCCAG | – | – | 51.1 | 39.7
AUUAAAAGUUGUGAUACCAGACGAACAUGAGGAUCACCCAUGUAACUUUUAGGUGUUGUAGUCCCUUGGCAGCACUAUGUAGUUA | – | – | 43.6 | 38.2
AUUUUCAUGGUCAUAUAUAUAUCUUCAGAUACCAGACUAUAUUAAGUCCCUUGGCAGCUGUUACAUGAGGAUCACCCAUGUUAUA | 127 | 36.2 | – | –
CAAGAAGUAACUGAUACCAGUGUACUGACAUGAGGAUCACCCAUGUUGGGUUUUGUUGUACACCCUUGGCAGCAGAAUCUUCUUG | 66.8 | 90.5 | – | –
CAAUACGUAACUGAUACCAGUGUACUGACAUGAGGAUCACCCAUGUUGGGUUUUGUUGUACACCCUUGGCAGCAGAAUCGUAUUG | 70.1 | 93.7 | – | –
CAGGUGCAGUCAGAUACCAGAUCUGCACAUGAGGAUCACCCAUGUGUAAUGAGUUCAAAGAUCCCUUGGCAGCUGUGUGAUCCGA | – | – | 165 | 193
CAUACUUUAGUAUGACAUGUGGGCAGUGAUACCAGAUACGAAAGUAUCCCUUGGCAGCACAACAUGAGGAUCACCCAUGUAAUUA | – | – | 29.6 | 59.2
CCGAACAUGAGGAUCACCCAUGUUAGGGAUACCAGCCCAGACAUGGGCCCUUGGCAGCUCUAUAGCUGACGAAAGUCAGCAUCGG | – | – | 58.5 | 30.5
CCUGCGUUUCUUUUCUUUCGCAGGAAUGAUACCAGUAGGGAAACCUACCCUUGGCAGCAUGGGUAACAUGAGGAUCACCCAUGUU | – | – | 473 | 82.2
CCUGCUACGGGAAACCGUAGCAGGAAUGAUACCAGUAGGAAAGACUACCCUUGGCAGCAUGGGAAACAUGAGGAUCACCCAUGUU | – | – | 56.3 | 56.6
CGAUACGUAACUGAUACCAGUGUACUGACAUGAGGAUCACCCAUGUUGGGUUUUGUUGUACACCCUUGGCAGCAGAAUCGUAUCG | 67.5 | 96.1 | – | –
CUGCUACAUGAGGAUCACCCAUGUGGAGAUACCAGCCUGAACGAUGGCCCUUGGCAGCUCUUAGCUGGUGAUCAUAUAUUUCAGA | 30.5 | 146 | – | –
GAGCUGAUGUAGAAAUUUUAUUUCUGAGAUACCAGUACAGAAAUGUACCCUUGGCAGCUCAGUUUUACAUGAGGAUCACCCAUGU | 12.2 | 15 | – | –
GAUCUGUCGGGUGAUACCAGCCUCGGCACAUCUCGUGCCGAACAUGAGGAUCACCCAUGUGGCCCUUGGCAGCACAUGACAAAUC | – | – | 362 | 55.1
GCCAGACAUGAGGAUCACCCAUGUAGCGAUACCAGCUCUGUUGUGAGCCCUUGGCAGCGCACUGGCAUCGCGGGUGAUCCUGCAU | – | – | 43.4 | 164
GCUGUAAGUGCAGAUACCAGCAAGUGAGGUUUCAUAUGACAUGAGGAUCACCCAUGUAUCUGCCCUUGGCAGCUGCACUUACAGC | – | – | 21.4 | 15.2

Sequence | apparent Kd [1] [nM] | apparent Kd [2] [nM] | apparent Kd [3] [nM] | apparent Kd [4] [nM]
GCUGUAAGUGCAGAUACCAGCAGGUGAUAUUUCAUAUGACAUGAGGAUCACCCAUGUAACUGCCCUUGGCAGCUGCACUUACAGC | – | – | 373 | 40.9
GGUGGAGGCGUGGGACUUGUCUGAACGGAUACCAGCCACAUCACGGGCCCUUGGCAGCUGUACAUGAGGAUCACCCAUGUCGGUC | 32.3 | 93.7 | – | –
GGUGGUGGGACGGAUACCAGCCACCGCGGCAACGCAACAUGAGGAUCACCCAUGUUGGGUGGCCCUUGGCAGCUGUCCUGCGGCG | – | – | 13.9 | 13.1
GGUGGUGUGACGGAUACCAGCCACCGCGGCAACGCAACAUGAGGAUCACCCAUGUUGGGUGGCCCUUGGCAGCUGUCGUGCGGCG | – | – | 96.5 | 84.7
GUUAUGGACCUGGAUACCAGCUGGUACAAGGGCGGUCUACAUGAGGAUCACCCAUGUGUCAGCCCUUGGCAGCCAGCAACCCACU | 9.88 | 11.4 | – | –
UAAUAUCACAUAUUAUGGGUGUAAUGUGAUACCAGCUAGGAAACUAGCCCUUGGCAGCACAUGAGGAUCACCCAUGUAAGCUGUA | 77.9 | 49.7 | – | –
UAUACAUGGGAUACCAUGGAUCCGAGUGAUACCAGCUAUCCGAAUAGCCCUUGGCAGCACAGUACAUGAGGAUCACCCAUGUAUA | – | – | 27.5 | 33
UAUAUAUAAAUUGAUACCAGCGAGAAAACAUGAGGAUCACCCAUGUUCGCCCAUGUUAAGCGCCCUUGGCAGCAAUAUUAUUAUU | 24.5 | 73 | – | –
UCACGACGCAUGGAUACCAGCGACAUGAGGAUCACCCAUGUAUGAGGAUCAGCCAUGUUAUGCCCUUGGCAGCCACGAAGGUCAU | 14.1 | 64.1 | – | –
UCAUUUGAGUGAGAUGUAAGGUAUCAUGAUACCAGUAGAUAAUUAUACCCUUGGCAGCAUGACAUGAGGAUCACCCAUGUACAUG | 11.1 | 10.3 | – | –
UCGGCAGUGAACGAUACCAGCGUCACGUGGCCGGUGGUCACAUGAGGAUCACCCAUGUAACGCCCUUGGCAGCGUGCGCGUACCG | 23.9 | 129 | – | –
UCGUGUGUUUCGGAUACCAGUGAAAUCGAUACAUGAGGAUCACCCAUGUGAGAGGAUGUACACCCUUGGCAGCUGGCUGUUGCGG | – | – | 42.4 | 42.6
UCGUGUGUUUCGGAUACCAGUGAAAUCGAUACAUGAGGAUCACCCAUGUGAGAGGAUGUACACCCUUGGCAGCUGUCUGUAGCGG | – | – | 48.9 | 37.4
UGAACAUGAGGAUCACCCAUGUAGUCAGAUACCAGACACUGCAUGGUCCCUUGGCAGCUGAAGAGCGUUUGCCAAAUAACGUUCA | – | – | 162 | 567
UGACAUUGCUGCGAUACCAGACAUGAGGAUCACCCAUGUGCCAAAUAAACGUACAUAAAUGUCCCUUGGCAGCGCAGCAAUGUCU | 64.4 | 752 | – | –
UGCUGACAAGGACAUGGAUGAUCAGCUGAUACCAGCCUGGAAACAGGCCCUUGGCAGCAGCACAUGAGGAUCACCCAUGUAAUAA | 33.7 | 66.3 | – | –
UGUAACAUGAGGAUCACCCAUGUAAGUGAUACCAGAUAAGUAGUAGUCCCUUGGCAGCAUAUUGGGAAAGUGUAUAGUCUAUACG | – | – | 52.8 | 65.1
UGUAACAUGAGGAUCACCCAUGUAAGUGAUACCAGAUAAGUAGUAGUCCCUUGGCAGCAUAUUGGGAAAGUGUAUAGUCUAUAUU | – | – | 57.2 | 55.6
UGUAACAUGAGGAUCACCCAUGUAAGUGAUACCAGAUAAGUAGUAGUCCCUUGGCAGCAUAUUGGGAAAGUGUAUAGUGUAUAUG | – | – | 53.3 | 61.7
UGUCUAGUAAUCGAUACCAGCUACAUGAGGAUCACCCAUGUAGUUCGAACGGCCGCAUGUAGCCCUUGGCAGCGAAUAGUUACAU | 18.9 | 52.7 | – | –
UUAUUUAUAUUAGAUACCAGUUUAAUGGCCGCAAAUCCUGACAUGAGGAUCACCCAUGUAAGCCCUUGGCAGCUGGUAUGGGUUU | 19.3 | 20.7 | – | –
UUGGUAGGACAGCUCAUAUAAGCAUGUGAUACCAGCUAGAAAACUAGCCCUUGGCAGCACUUUACAUGAGGAUCACCCAUGUCCC | 165 | 460 | – | –
UUUACAUGAGGAUCACCCAUGUGCCAUGAUACCAGACAUGAAAAUGUCCCUUGGCAGCAUGAAUAAUCCUCGUCGGGAAACCGAC | – | – | 140 | 544
UUUGAUAGGACAGAUACCAGCGUGUUAUAAAACAUGAGGAUCACCCAUGUAGUGAUCAAGCGCCCUUGGCAGCUGGUUUGUUAGG | – | – | 188 | 323
UUUUAAAGCAUGGCGUAUCGGAAAACCGAUACCAGUACAGAAAUGUACCCUUGGCAGCGGCAUUUUACAUGAGGAUCACCCAUGU | 14 | 40.3 | – | –
UUUUAACAUGAGGAUCACCCAUGUAAUGAUACCAGAGACGAAAGUCUCCCUUGGCAGCAUAUAUCAUUACUCAUAGGAAACUAUG | – | – | 17.5 | 16
